We go through two compounds from ChEMBL document CHEMBL1949586, “Conicasterol E, a small heterodimer partner sparing farnesoid X receptor modulator endowed with a pregnane X receptor agonistic activity, from the marine sponge Theonella swinhoei” (J Med Chem, 2012).

Active and inactive are the calls of the source. The rule behind the calls is not given here.

Assay type in all cases: functional, cell-based
Data set [1] deals with T1, Bile acid receptor (Homo sapiens) (UniProt Q96RI1).
T1 sequence (whole entry): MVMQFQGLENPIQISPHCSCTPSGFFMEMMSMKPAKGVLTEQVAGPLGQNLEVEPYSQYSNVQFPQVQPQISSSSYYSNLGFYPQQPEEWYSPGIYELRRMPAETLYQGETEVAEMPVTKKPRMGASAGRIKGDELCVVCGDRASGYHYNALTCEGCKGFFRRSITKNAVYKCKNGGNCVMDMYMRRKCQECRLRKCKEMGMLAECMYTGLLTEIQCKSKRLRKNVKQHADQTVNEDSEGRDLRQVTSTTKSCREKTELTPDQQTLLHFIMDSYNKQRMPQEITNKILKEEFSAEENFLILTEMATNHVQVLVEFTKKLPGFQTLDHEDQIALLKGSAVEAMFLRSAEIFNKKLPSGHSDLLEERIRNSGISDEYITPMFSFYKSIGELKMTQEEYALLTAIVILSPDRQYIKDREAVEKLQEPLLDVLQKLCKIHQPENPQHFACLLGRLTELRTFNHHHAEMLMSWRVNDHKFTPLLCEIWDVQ
Nature of the data set: Agonist activity at FXR expressed in human HepG2 cells assessed as increase in OSTalpha mRNA level at 10 uM by RT-PCR analysis. In a few lines:
(§1)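 HepG2 cells exposed to 10 μM test agent, alone or with 10 μM CDCA. mRNA was measured by SYBR Green real-time PCR with 50 ng template and 0.2 μM of each primer. Cycling was 95 °C 2 min, then 40 cycles of 95/55/72 °C. Reactions ran in triplicate. CT was normalised to GAPDH, and ΔΔCT was taken against untreated cells. Four experiments were run.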

Data set [2] deals with T1, Bile acid receptor (Homo sapiens). Nature of the data set: Agonist activity at FXR expressed in human HepG2 cells at 50 uM after 48 hrs by luciferase reporter gene based transactivation assay. The method in brief: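 HepG2 cells (5 × 10⁵/well) were transfected using Fugene HD with pSG5-FXR, pSG5-RXR, pCMV-β-gal and the p(hsp27)-TK-LUC reporter (IR1 element). Cells were stimulated 48 h post-transfection for 18 h. Luciferase from lysates was normalised to β-galactosidase activity. Four experiments were run.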
Background: Reporter assays use an easily measured gene product as a stand-in for the process of interest.

The target is the same in data set [3]. Nature of the data set: Antagonist activity at FXR expressed in human HepG2 cells assessed as inhibition of CDCA-mediated transactivation at 10 uM after 48 hrs by luciferase reporter gene assay. The method in brief:
(§2)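 Antagonism was tested in the FXR transactivation system: HepG2 cells transfected with FXR, RXR, β-gal and the hsp27 IR1-luciferase reporter. Cells were stimulated 48 h after transfection for 18 h with 10 μM CDCA plus test agent. Luciferase was normalised to β-gal. Four experiments were run.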

Data set [4] has the same target. Nature of the data set: Antagonist activity at FXR expressed in human HepG2 cells assessed as inhibition of 6-ECDCA-mediated transactivation at 10 uM after 48 hrs by luciferase reporter gene assay. In a few lines:
(§3)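 The FXR/RXR/hsp27-luciferase HepG2 transfection system was used, with test agent co-administered alongside 6-ECDCA. Stimulation was 18 h, starting 48 h after transfection. Luciferase was normalised to β-galactosidase.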

For data set [5] the target is unchanged. Nature of the data set: Agonist activity at FXR expressed in human HepG2 cells assessed as increase in BSEP mRNA level at 10 uM by RT-PCR analysis. The method in brief:
as §1

The target is the same in data set [6]. Nature of the data set: Agonist activity at FXR expressed in human HepG2 cells assessed as increase in CYP7A1 mRNA level at 10 uM by RT-PCR analysis relative to control. The method in brief:
as §1

The target is the same in data set [7]. Nature of the data set: Antagonist activity at FXR expressed in human HepG2 cells assessed as inhibition of 6-ECDCA-mediated transactivation at 50 uM after 48 hrs by luciferase reporter gene assay. The method in brief:
as §3

For data set [8] the target is unchanged. Nature of the data set: Antagonist activity at FXR expressed in human HepG2 cells assessed as inhibition of CDCA-mediated transactivation at 50 uM after 48 hrs by luciferase reporter gene assay. The method in brief:
as §2

For data set [9] the target is unchanged. Nature of the data set: Agonist activity at FXR expressed in human HepG2 cells assessed as effect on SHP mRNA level at 10 uM by RT-PCR analysis. In a few lines: as §1
Data set [10] addresses T2, Nuclear receptor subfamily 1 group I member 2 (Homo sapiens, UniProt O75469).
T2 sequence (O75469 whole entry): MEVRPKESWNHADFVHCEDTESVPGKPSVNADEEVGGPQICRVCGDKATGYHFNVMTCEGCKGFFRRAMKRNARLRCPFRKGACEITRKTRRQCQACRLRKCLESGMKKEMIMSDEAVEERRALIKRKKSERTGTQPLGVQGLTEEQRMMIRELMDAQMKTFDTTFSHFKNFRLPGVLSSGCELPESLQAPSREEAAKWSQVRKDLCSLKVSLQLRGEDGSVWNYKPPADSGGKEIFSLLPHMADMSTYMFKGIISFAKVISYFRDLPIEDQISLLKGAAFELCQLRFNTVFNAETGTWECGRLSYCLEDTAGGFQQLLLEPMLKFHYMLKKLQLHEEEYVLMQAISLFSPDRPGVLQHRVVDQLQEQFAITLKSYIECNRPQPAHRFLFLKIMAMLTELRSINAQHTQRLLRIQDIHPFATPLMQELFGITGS
Nature of the data set: Agonist activity at PXR expressed in human HepG2 cells assessed as transactivation […] by luciferase reporter gene assay.

Data set [11] has as its target T2, Nuclear receptor subfamily 1 group I member 2. Nature of the data set: Antagonist activity at PXR expressed in human HepG2 cells assessed as inhibition of rifaximin-induced CYP3A4 mRNA expression at 50 uM by RT-PCR analysis. The conditions noted are these: hepg2, 50 µM.

`C=C1[C@@H](O)CC[C@@]2(C)[C@H]1C[C@@H](O)C1=C3[C@H](O)C[C@H]([C@H](C)CC[C@@H](C)C(C)C)[C@@]3(C)CC[C@@H]12` [CONICASTEROL E]: the result in data set [1], in data set [2] and in [5] was Active. Further, the inhibition entry in data set [3], in [4], in data set [7] and in data set [8] was “inactive” in each case. Also, the fold change (FC) in [6] is 2. For the same compound, the result in data set [9] was inactive. The result in [10] was Active. For the same compound, the “inhibition (INH)” value in [11] was “Not Active”.

On to `CO[C@H]1/C=C/O[C@@]2(C)Oc3c(C)c(O)c4c(O)c(c5c(nc6cc(C)ccn65)c4c3C2=O)NC(=O)/C(C)=C\C=C\[C@H](C)[C@H](O)[C@@H](C)[C@@H](O)[C@@H](C)[C@H](OC(C)=O)[C@@H]1C` [RIFAXIMIN], for which the result in data set [10] was Active.
